Jurkat viability: cytotoxicity toward Jurkat T cells, primary screen, cytotoxicity control, cell-based, Jurkat E6.1, 60K MLSMR library; actives 1.2% (n = 56,000); Jurkat E6.1 viability, ATP luminescence, 48 h; AID 463, 2006; inhibition, % at 4 µM;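 active = inhibition above the mean inhibition of all tested compounds plus 3 SD, cut at about 28% in these data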
Ecoli tolC: growth inhibitors of E. coli tolC mutant, primary screen, strain BW25113 ΔtolC::kan, 384-well | OD615 | growth inhibition, % at 10 µM (by protocol) | actives 2.2% (n = 65,000) | AID 573, 2007;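 active = growth inhibition at or above a cutoff equal to the mean over every tested compound plus 3 SD, cut at about 60% in these data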;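 note: growth measured after 20 h incubation at 37 °C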
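signal = optical density read at 615 nm | test system = E. coli ΔtolC::kan strain BW25113 | timing = 20 h compound exposure of bacteria at 37 °C | buffer or medium = LB medium plus 50 µg/mL kanamycin | compound dosing = 10 µM final, single dose | evaluation = % inhibition of E. coli growth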
Ecoli WT expand: growth inhibitors of wild-type E. coli, primary screen, strain BW25113, expanded library, OD600; OD600 absorbance; growth inhibition, % at 100 µM; actives 0.15% (n = 98,000);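 active = growth inhibition above about 50% at one test dose, limit read from the data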;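 note: growth measured after 20 h incubation at 37 °C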
HUVEC prolif 384: inhibitors of HUVEC proliferation, primary screen, cell-based, 384-well. CellTiter-Glo luminescence, 72 h; active compounds read low. viability, % at 10 µM (by protocol). actives 1.1% (n = 86,000);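 active = viability at or below 30%; inactive = viability above 30%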
Lung fibro prol: antiproliferative effect on LL 47 fibroblasts – human, LL 47 cells, CellTiter-Glo luminescence, primary screen | viability, % at 10 µM | AID 719, 2007 | LL 47 human lung fibroblast viability, ATP luminescence; active compounds read low | actives 1.1% (n = 85,000);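 active = viability at or below 50% in the single dose screen; inactive = viability above 50%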;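 note: compound exposure lasted 72 h before the ATP readout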
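Test system: LL 47 human lung fibroblasts; Quantity: 1,150 cells/well; Buffer or medium: IMEM plus 15% FBS; Dosing: tenfold compound dosing solution, DMSO at 0.1%; Timing: overnight cell rest, 72 h compound treatment at 37 °C; Detection: ATP-based CellTiter-Glo luminescent readout; Read-out basis: viability percentage against median untreated-cell control; Controls: cell-only wells, no compound.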
H69AR growth 86K: proliferation blockers of H69AR lung cancer cells, primary screen, cell-based, human, 86K library | actives 6% (n = 85,000) | viability, % at 10 µM | H69AR lung tumor viability, ATP luminescence, 72 h; active compounds read low | AID 598, 2007;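 active = viability at or below 40%; inactive = viability above 40%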;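 note: multidrug resistant small cell line overexpressing MRP-1 efflux transporter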
Of the large screens only hits and unclear results are named; the others gave an inactive call. Compounds with a hit are over-represented: about 6.4% of the library has one in this group of screens.

O=C(Nc1ccccc1)c1cnc(-c2ccccc2)nc1-c1ccccc1	none (no result: Jurkat viability, Ecoli tolC, HUVEC prolif 384, Lung fibro prol, H69AR growth 86K)
O=c1c2c(-c3ccco3)csc2nc(SCc2cn3cccnc3n2)n1-c1ccccc1	none
CS(=O)(=O)Nc1ccccc1C(=O)N1CCCC1	none (no result: Jurkat viability)
CC1=C(C(=O)OC(C)C)C(c2c[nH]c3ccccc23)n2ncnc2N1 (centres undefined)	Ecoli tolC 99.4
CCOc1ccc(NC(=O)CSC2=C(C#N)C(c3ccc4c(c3)OCO4)CC(=O)N2)cc1 (centres undefined)	none (no result: Jurkat viability)
Cc1nc(N2CCN(C(=O)c3ccco3)CC2)c2c3c(sc2n1)CCCC3	none (no result: Jurkat viability, Ecoli tolC, Ecoli WT expand)
Cc1cccc(Nc2nc(-c3ccccn3)cs2)n1	Ecoli tolC 98.2, H69AR growth 86K 3.9
COc1ccc2[nH]c(=O)c(CN(CC3CCCO3)C(=O)Nc3ccccc3OC)cc2c1 (centres undefined)	H69AR growth 86K 20.4
CCOC(=O)C1C(c2ccccc2Cl)NC(=O)N(C)C1(O)C(F)(F)F (centres undefined)	none
CCOc1ccc(Br)cc1/C(C)=N\NC1=NCCN1	H69AR growth 86K 17.7 (no result: Jurkat viability, Ecoli tolC)
CCCOc1ccc(/C=c2\sc3nc(-c4ccco4)nn3c2=O)cc1OCC	none
C=CCN=C(NC#N)SCC(=O)c1cccc(OC)c1	H69AR growth 86K 35
CCOc1cccc(C(=O)Nc2nc(-c3ccc(S(=O)(=O)N4CCOCC4)cc3)cs2)c1	H69AR growth 86K 31.9
CCCCN1C(=O)C(O)(CC(=O)c2ccccc2OC)c2ccccc21 (centres undefined)	none (no result: Ecoli WT expand)
CCN(CC)C(=O)CSc1nnc(-c2ccncc2)n1N	none (no result: Jurkat viability, Ecoli tolC)
Cc1ccc(-c2nnn(CC(=O)N(Cc3cccs3)C(C(=O)NC3CCCCC3)c3ccco3)n2)o1 (centres undefined)	H69AR growth 86K 19 (no result: Jurkat viability, Ecoli tolC)
CSc1nnc(-c2sc3cc(Cl)ccc3c2Cl)n1C	H69AR growth 86K 26.7
COc1cc(C2C3=C(Nc4ncnn42)c2ccccc2CC3)cc(OC)c1OC (centres undefined)	Jurkat viability 97.8, H69AR growth 86K 29.1
CC1(C)CC(=O)C2=C(C1)Oc1ncn(CCCn3ccnc3)c(=N)c1C2c1ccccc1 (centres undefined)	none
Cc1ccc(-n2ncc3c(=O)[nH]c(SCC(=O)N4CCCC4)nc32)cc1C	none (no result: Ecoli WT expand)
COc1ccc(Br)cc1C(=O)Nc1cccc(-c2nnc(-c3ccco3)o2)c1	H69AR growth 86K 8.6 (no result: Ecoli WT expand)
CCCCOc1cccc(/C=N/NC(=O)c2csc(C)c2C)c1	none (no result: Jurkat viability, Ecoli tolC, HUVEC prolif 384, Lung fibro prol, H69AR growth 86K)
CC(C)c1nc2sc3c(SCC(=O)NCc4ccco4)ncnc3c2c2c1CCC2	none (no result: Jurkat viability)
Cc1cccc(NC(=O)Nc2cccc(F)c2)n1	none
CCOc1cc(S(=O)(=O)NCc2ccc3c(c2)OCO3)c(C)cc1C	none
CC(=O)Nc1nonc1-c1nc2ccccc2n1Cc1ccccc1	none (no result: Jurkat viability, Ecoli tolC, HUVEC prolif 384, Lung fibro prol, H69AR growth 86K)
CCc1nnc(NC(=O)CSc2nnc(-c3ccccc3O)n2CC)s1	none (no result: Jurkat viability, Ecoli tolC)
CCOC(=O)c1oc2ccc(S(=O)(=O)Nc3ccc4c(c3)n(C)c(=O)n4C)cc2c1C	Jurkat viability 44
COc1ccccc1NC(=O)CC1C(=O)NCCN1C(=O)Nc1ccc(Cl)c(Cl)c1 (centres undefined)	HUVEC prolif 384 15
COc1ccc(C(=O)N(CCCO)C(C)C(=O)NC2CCCCC2)cc1OC (centres undefined)	none
CCc1ccc(OCCCC(=O)O)c(Br)c1	none
Cc1nc2c(sc3nc4c(cc32)COC(C)(C)C4)c(=O)n1CC(=O)NCc1ccco1	H69AR growth 86K 24 (no result: Jurkat viability)
O=c1c(Cl)c(NCCCO)cnn1-c1nc2ccccc2[nH]1	Lung fibro prol 26.3, H69AR growth 86K 0.6 (no result: Jurkat viability, Ecoli tolC)
CCOC(=O)CCCCC(=O)c1[nH]c(=O)[nH]c1Cn1cnc2ccccc21	none
CCOC(=O)N1CC=C2C(C#N)=C(N)C(C#N)(C#N)[C@H](c3ccsc3)[C@H]2C1	none
CCOc1cc(-c2cc(-c3ccc(N)cc3)nc(N)c2C#N)ccc1O	H69AR growth 86K 3.6
CC1c2[nH]c3ccccc3c2CCN1C(=O)Nc1ccccc1 (centres undefined)	H69AR growth 86K 25 (no result: Ecoli WT expand)
Fc1ccc(-c2cc3nc4c(c(N5CCOCC5)n3n2)CCCC4)cc1	H69AR growth 86K 35.2
CC(=O)Nc1ccc(S(=O)(=O)N2CCCc3ccccc32)cc1	Jurkat viability 82, H69AR growth 86K 13
CO[C@@]1(NC(=O)Cc2cccs2)C(=O)N2C(C(=O)O)=C(COC(N)=O)CS[C@@H]21	Ecoli tolC 100.0 (no result: Jurkat viability, Ecoli WT expand, HUVEC prolif 384, Lung fibro prol, H69AR growth 86K)
c1cc2c(cc1C1CCCCC1)c1c3n2CCN=C3CCC1	HUVEC prolif 384 2.1, H69AR growth 86K 0.2 (no result: Jurkat viability, Ecoli tolC, Ecoli WT expand)
CC1CCC(NC(=O)C2CCC(CNS(=O)(=O)c3cccc4nsnc34)CC2)CC1 (centres undefined)	H69AR growth 86K 17 (no result: Jurkat viability, Ecoli tolC)
CCC(=O)Nc1nonc1-c1nc2ccccc2n1Cc1ccc(Cl)c(Cl)c1	H69AR growth 86K 16 (no result: Ecoli WT expand)
COc1ccc2[nH]c(=O)c(CN(C(=O)NC3CCCCC3)C3CCCCC3)cc2c1	Ecoli tolC 72.0
CSc1ccccc1NC(=O)CN(c1cc(C)cc(C)c1)S(C)(=O)=O	none
CCn1c(SCC(=O)Nc2nc(-c3ccccc3)cs2)nnc1-c1ccccc1O	Ecoli tolC 86
Cc1sc(=NC(=O)c2ccco2)n(C)c1-c1ccccc1	none (no result: Jurkat viability, Ecoli tolC, HUVEC prolif 384, Lung fibro prol, H69AR growth 86K)
O=C1OCCC1Sc1nnc(-c2ccc(O)cc2)o1 (centres undefined)	none (no result: Jurkat viability, Ecoli tolC)
O=C(CN1C2=NCCN2c2ccccc21)C12CC3CC(CC(C3)C1)C2	H69AR growth 86K 35
COc1cccc(-c2cc(C(=O)N3CCCc4ccccc43)no2)c1	none (no result: HUVEC prolif 384, Lung fibro prol, H69AR growth 86K)
CCC(C)NC(=O)CSc1nc(-c2cccs2)cc(C(F)(F)F)n1 (centres undefined)	none (no result: Jurkat viability, Ecoli tolC, HUVEC prolif 384, Lung fibro prol, H69AR growth 86K)
c1ccc(-c2cc3c(N4CCOCC4)ncnc3s2)cc1	H69AR growth 86K 31 (no result: Lung fibro prol)
CCOC(=O)N1CC=C2C(C#N)=C(N)C(C#N)(C#N)[C@H](c3ccccc3OCC)[C@H]2C1	none
CCOc1ccccc1-c1nc(C(N)=O)c2[nH]c(=O)n(-c3cccc(C)c3)c2n1	H69AR growth 86K 33
CCOC(=O)c1c(C)oc2c1c(C(c1cccnc1)N1CCOCC1)c(O)c1ccccc12 (centres undefined)	none (no result: Jurkat viability, Ecoli tolC, HUVEC prolif 384, Lung fibro prol, H69AR growth 86K)
COC(=O)C1=C(Nc2ccc(C)cc2)C=C(C)C(C(=O)OC)C1c1cccc(OC)c1 (centres undefined)	H69AR growth 86K 17 (no result: Jurkat viability, Ecoli tolC, Ecoli WT expand)

Screening data as filed in PubChem.
